Laboratory results from ChEMBL document CHEMBL1125678, “Quinazolineacetic acids and related analogues as aldose reductase inhibitors” (J Med Chem, 1991).

How the values were obtained:
Rattus norvegicus [1] = assay: In vivo inhibition of galactitol accumulation in the diaphragm of rats fed 20% galactose for 4 day at 82 mg/kg/day dose; NS = No Significant inhibition of polyol accumulation; format: functional, organism-based
Summary of the method: (§1)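 Male Sprague-Dawley rats (50–70 g) in groups of six were fed chow with 20% (w/w) galactose. Controls received 20% glucose instead. Test compound was mixed into the diet, and dose was calculated from actual food intake. Rats were killed by decapitation after 4 days. Result is % lowering of tissue galactitol versus galactose-fed controls, as the mean of six animals, compared by Dunnett's multiple comparison.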

[2] = target: Aldo-keto reductase family 1 member B1 (Bos taurus) (UniProt P16116); assay: In vitro inhibition of aldose reductase in partially purified bovine lens preparation at a concentration of 10e -7M.
Summary of the method: (§2)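 Enzyme from bovine lens, partially purified by the cited method with the final chromatographic step omitted. DL-Glyceraldehyde was the substrate. Test compounds were run in duplicate at 1×10⁻⁵, 1×10⁻⁶, 1×10⁻⁷ or 4×10⁻⁸ M. Values are % inhibition of enzymatic activity.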

Rattus norvegicus [3] = assay: In vivo inhibition of galactitol accumulation in the sciatic nerve of rats fed 20% galactose for 4 day at 82 mg/kg/day dose; NS = No Significant inhibition of polyol accumulation; format: functional, organism-based; summary of the method: as §1
[4] = target: Aldo-keto reductase family 1 member B1 (Bos taurus) (UniProt P16116); assay: In vitro inhibition of aldose reductase in partially purified bovine lens preparation at a concentration of 10e-6 M.; summary of the method: as §2
Rattus norvegicus [5] = assay: In vivo inhibition of galactitol accumulation in the diaphragm of rats fed 20% galactose for 4 day at 98 mg/Kg/day; NS = No Significant inhibition of polyol accumulation; format: functional, organism-based; summary of the method: as §1
Rattus norvegicus [6] = assay: In vivo inhibition of galactitol accumulation in the sciatic nerve of rats fed 20% galactose for 4 day at 98 mg/kg/day dose; NS = No Significant inhibition of polyol accumulation; format: functional, organism-based
[7] = target: Aldo-keto reductase family 1 member B1 (Bos taurus) (UniProt P16116); assay: In vitro inhibition of Aldose reductase in partially purified bovine lens preparation at a concentration of 10e -7M.; summary of the method: as §2
[8] = target: Aldo-keto reductase family 1 member B1 (Bos taurus) (UniProt P16116); assay: In vitro inhibition of Aldose reductase in partially purified bovine lens preparation at a concentration of 4*10e -8M.; summary of the method: as §2
[9] = target: Aldo-keto reductase family 1 member B1 (Bos taurus) (UniProt P16116); assay: in vitro inhibition of Aldose reductase in partially purified bovine lens preparation at a concentration of 10e-6 M.
Rattus norvegicus [10] = assay: In vivo inhibition of galactitol accumulation in the diaphragm of rats fed 20% galactose for 4 day at 96 mg/kg/day dose; format: functional; summary of the method: as §1
Rattus norvegicus [11] = assay: In vivo inhibition of galactitol accumulation in the sciatic nerve of rats fed 20% galactose for 4 day at 96 mg/kg/day dose; NS = No Significant inhibition of polyol accumulation; format: functional, organism-based
Rattus norvegicus [12] = assay: In vivo inhibition of galactitol accumulation in the sciatic nerve of rats fed 20% galactose for 4 day at 94 mg/kg/day dose; NS = No Significant inhibition of polyol accumulation; format: functional, organism-based
Rattus norvegicus [13] = assay: In vivo inhibition of galactitol accumulation in the diaphragm of rats fed 20% galactose for 4 day at 94 mg/kg/day dose; NS = No Significant inhibition of polyol accumulation; format: functional, organism-based; summary of the method: as §1
Rattus norvegicus [14] = assay: In vivo inhibition of galactitol accumulation in the sciatic nerve of rats fed 20% galactose for 4 day at 96 mg/kg/day dose; format: functional
Rattus norvegicus [15] = assay: In vivo inhibition of galactitol accumulation in the diaphragm of rats fed 20% galactose for 4 day at 70 mg/kg/day dose; format: functional; summary of the method: as §1
[16] = target: Aldo-keto reductase family 1 member B1 (Bos taurus) (UniProt P16116); assay: In vitro inhibition of aldose reductase in partially purified bovine lens preparation at a concentration of 4*10e -8M.; summary of the method: as §2
Rattus norvegicus [17] = assay: In vivo inhibition of galactitol accumulation in the sciatic nerve of rats fed 20% galactose for 4 day at 70 mg/kg/day dose; format: functional; summary of the method: as §1
Rattus norvegicus [18] = assay: In vivo inhibition of galactitol accumulation in the diaphragm of rats fed 20% galactose for 4 day at 81 mg/kg/day dose; format: functional; summary of the method: as §1
Rattus norvegicus [19] = assay: In vivo inhibition of galactitol accumulation in the sciatic nerve of rats fed 20% galactose for 4 day at 95 mg/kg/day dose; NS= No Significant inhibition of polyol accumulation; format: functional, organism-based
Rattus norvegicus [20] = assay: In vivo inhibition of galactitol accumulation in the diaphragm of rats fed 20% galactose for 4 day at 109 mg/kg/day dose; format: functional; summary of the method: as §1
Rattus norvegicus [21] = assay: In vivo inhibition of galactitol accumulation in the diaphragm of rats fed 20% galactose for 4 day at 79 mg/kg/day dose; NS = No Significant inhibition of polyol accumulation; format: functional, organism-based; summary of the method: as §1
Rattus norvegicus [22] = assay: In vivo inhibition of galactitol accumulation in the sciatic nerve of rats fed 20% galactose for 4 day at 79 mg/kg/day dose; NS = No Significant inhibition of polyol accumulation; format: functional, organism-based; summary of the method: as §1
Rattus norvegicus [23] = assay: In vivo inhibition of galactitol accumulation in the sciatic nerve of rats fed 20% galactose for 4 day at 100 mg/kg/day dose; format: functional; summary of the method: as §1
Rattus norvegicus [24] = assay: In vivo inhibition of galactitol accumulation in the diaphragm of rats fed 20% galactose for 4 day at 100 mg/kg/day dose; format: functional; summary of the method: as §1
Rattus norvegicus [25] = assay: In vivo inhibition of galactitol accumulation in the diaphragm of rats fed 20% galactose for 4 day at 91 mg/kg/day dose; format: functional; summary of the method: as §1
Rattus norvegicus [26] = assay: In vivo inhibition of galactitol accumulation in the sciatic nerve of rats fed 20% galactose for 4 day at 91 mg/kg/day dose; format: functional; summary of the method: as §1
Rattus norvegicus [27] = assay: In vivo inhibition of galactitol accumulation in the diaphragm of rats fed 20% galactose for 4 day at 88 mg/kg/day dose; format: functional, organism-based; summary of the method: as §1
Rattus norvegicus [28] = assay: In vivo inhibition of galactitol accumulation in the sciatic nerve of rats fed 20% galactose for 4 day at 88 mg/kg/day dose; NS = No Significant inhibition of polyol accumulation; format: functional, organism-based; summary of the method: as §1
Rattus norvegicus [29] = assay: In vivo inhibition of galactitol accumulation in the sciatic nerve of rats fed 20% galactose for 4 day at 101 mg/kg/day dose; format: functional; summary of the method: as §1
Rattus norvegicus [30] = assay: In vivo inhibition of galactitol accumulation in the diaphragm of rats fed 20% galactose for 4 day at 101 mg/kg/day dose; format: functional; summary of the method: as §1

Cc1nc2ccc(Br)cc2c(=O)n1CC(=O)O was tested, and the Lowering (Rattus norvegicus [1]) was “Not significant”, the inhibition [2] was 20% and the Lowering (Rattus norvegicus [3]) was “Not significant”. For the same compound, the inhibition [4] was 63%.
With O=C(O)Cn1c2ccc([N+](=O)[O-])cc2c(=O)n1Cc1ccc(Cl)c(Cl)c1 the Lowering (Rattus norvegicus [5]) was “Not significant”, the Lowering (Rattus norvegicus [6]) was “Not significant” and the inhibition [7] was 41%. For the same compound, the inhibition [8] was 27%.
In the case of O=C(O)Cn1c(=O)c2ccccc2n1Cc1ccc(Br)cc1F, the inhibition [9] is reported as 40%, the Lowering (Rattus norvegicus [10]) is reported as 24% and the Lowering (Rattus norvegicus [11]) is reported as “Not significant”.
For Cc1nc2ccc(Br)cc2c(=S)n1CC(=O)O, the Lowering (Rattus norvegicus [12]) was “Not significant”, the Lowering (Rattus norvegicus [13]) was “Not significant” and the inhibition [2] was 54%. For the same compound, the inhibition [4] was 88%.
In the case of O=C(O)Cn1c(=O)c2cc(Br)ccc2n(Cc2ccc(Br)cc2F)c1=O, the Lowering (Rattus norvegicus [14]) is reported as 60%, the Lowering (Rattus norvegicus [10]) is reported as 76% and the inhibition [7] is reported as 83%. For the same compound, the inhibition [8] was 71%.
Work on O=C(O)Cn1c(=O)c2cc(Cl)ccc2n(Cc2ccc(Br)cc2F)c1=S yielded an inhibition [2] of 70%, a Lowering (Rattus norvegicus [15]) of 60% and an inhibition [16] of 24%. The Lowering (Rattus norvegicus [17]) was 39%.
For O=C(O)CN1Cc2ccccc2N(Cc2ccc(Cl)c(Cl)c2)C1=O, the inhibition [2] was 68%, the Lowering (Rattus norvegicus [18]) was 38% and the Lowering (Rattus norvegicus [19]) was “Not significant”. It also gave an inhibition [16] of 41%.
With O=C(O)CN1C(=O)N(Cc2ccc(Cl)c(Cl)c2)Cc2ccccc21 the Lowering (Rattus norvegicus [20]) was 30%, the inhibition [2] was 53% and the Lowering (Rattus norvegicus [19]) was “Not significant”. For the same compound, the inhibition [16] was 31%.
For Cc1nc2cc3ccccc3cc2c(=O)n1CC(=O)O, the Lowering (Rattus norvegicus [21]) was “Not significant”, the inhibition [9] was 76% and the Lowering (Rattus norvegicus [22]) was “Not significant”. It also gave an inhibition [7] of 28%.
Work on COc1ccc2c(c1)c(=O)n(CC(=O)O)c(=O)n2Cc1ccc(Cl)c(Cl)c1 yielded an inhibition [2] of 85%, a Lowering (Rattus norvegicus [23]) of 63% and a Lowering (Rattus norvegicus [24]) of 70%. It also gave an inhibition [16] of 49%.
In the case of O=C(O)Cn1c(=O)n(Cc2ccc(Cl)c(Cl)c2)c(=S)c2cc(Cl)ccc21, the inhibition [2] is reported as 89%, the Lowering (Rattus norvegicus [15]) is reported as 50% and the inhibition [16] is reported as 54%. It also gave a Lowering (Rattus norvegicus [17]) of 28%.
In the case of O=C(O)Cn1c(=O)c2cc(Cl)ccc2n(Cc2ccc(Br)cc2F)c1=O, the Lowering (Rattus norvegicus [25]) is reported as 78%, the inhibition [2] is reported as 80% and the Lowering (Rattus norvegicus [26]) is reported as 47%. The inhibition [16] was 51%.
In the case of Cc1sc2c(c1C)c(=O)n(CC(=O)O)c(=O)n2Cc1ccc(Cl)c(Cl)c1, the Lowering (Rattus norvegicus [27]) is reported as “Not significant”, the inhibition [2] is reported as 79% and the inhibition [16] is reported as 51%. For the same compound, the Lowering (Rattus norvegicus [28]) was “Not significant”.
For O=C(O)Cn1c(=O)n(Cc2ccc(Cl)c(Cl)c2)c(=O)c2cc(Cl)ccc21, the inhibition [2] was 88%, the Lowering (Rattus norvegicus [29]) was 38% and the inhibition [16] was 64%. The Lowering (Rattus norvegicus [30]) was 68%.
